This note sets out measurements from ChEMBL document CHEMBL3608271, “New phenolic compounds from the seeds of Nigella glandulifera and their inhibitory activities against human cancer cells” (Bioorg Med Chem Lett, 2015).

SMILES strings stand for the structures.

Holding throughout (assay type): functional, cell-based
For one experiment, the system named is HepG2. Kind of experiment: Cytotoxicity against human HepG2 cells after 72 hrs by MTT assay. The note with it: HepG2, 72 h. In outline:
(§1)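 Cells seeded in 96-well plates and grown 24 h at 37 °C, 5% CO2, then exposed to test compound at five concentrations for 72 h. MTT (0.5 mg/mL in PBS) added, 4 h at 37 °C. Medium replaced with DMSO, shaken 3 min to dissolve formazan, optical density read at 544 nm. 5-Fluorouracil as positive control.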

The nature of experiment [1]: Cytotoxicity against human HCT8 cells after 72 hrs by MTT assay. The note with it: HCT-8, 72 h. Put shortly:
as §1

The nature of experiment [2]: Cytotoxicity against human Bel7402 cells after 72 hrs by MTT assay. The note with it: Bel-7402, 72 h. Put shortly:
as §1

In a further experiment the test system is A549. Kind of experiment: Cytotoxicity against human A549 cells after 72 hrs by MTT assay. Particulars: A549, 72 h. In outline:
as §1

Turning to `CC1(C)C=Cc2c(cc3c(c2O)C(=O)OC3)O1`, the IC50 in the experiment on HepG2 is 37 µM; in experiment [1], 24.1 µM; in experiment [2], more than 40 µM; with A549 it was more than 40 µM.
Turning to `CC(C)(O)CCc1c(O)cc(CO)cc1O`, the IC50 is 17.8 µM in the experiment on HepG2, more than 40 µM in experiment [1], more than 40 µM in experiment [2] and more than 40 µM in the experiment on A549.
`CC(C)=CCc1c(O)cc(CO)cc1O`: the half-maximal inhibitory concentration (IC50) was determined as 15.8 µM in the experiment with HepG2, 11.4 µM in experiment [1], 7.69 µM in experiment [2] and 20.1 µM in the experiment on A549.
On to `CC1(C)C=Cc2c(O)cc(CO)cc2O1`, for which the half-inhibitory concentration (IC50) in the experiment on HepG2 was 17.3 µM; in experiment [1] it was more than 40 µM; in experiment [2], more than 40 µM; in the experiment on A549, 36.3 µM.
Take `O=c1[nH]cc(F)c(=O)[nH]1` [FLUOROURACIL]: the IC50 in the experiment on HepG2 is 16.4 µM; in experiment [1], 6.3 µM; in experiment [2], 10.1 µM; in the experiment on A549, 14.2 µM.
